Data published in PubChem BioAssay AID489030 (Sanford-Burnham Center for Chemical Genomics, 2010).
In all, about 330,000 compounds went through this assay and about 2,400 (0.73%) were called active. The calls were made as follows: active = inhibition of at least 40% at 20 µM; inactive = the rest. The full list was thinned out, with actives kept by preference.

Molecular target: Apoptotic protease-activating factor 1 (Homo sapiens) (UniProt O14727)
Assay: blockers of Apaf-1-driven caspase-3 activation – biochemical, DEVD-Rh110 fluorescence, uHTS, primary screen (AID 489030);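 also: plate controls were DMSO wells for no effect and DEVD-CHO caspase inhibitor wells for full effect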
Conditions: reconstituted apoptosome caspase-3 activity, at 20 µM, stronger effect = higher value
How it was run: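 detection = Rh110 fluorescence intensity | test system = biochemical Apaf-1 apoptosome reconstitution | also added = cytochrome c and DEVD-Rh110 substrate | schedule = 30 min plus 50 min, RT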

Apoptotic protease-activating factor 1 (Homo sapiens), sequence (O14727 whole entry, looked up): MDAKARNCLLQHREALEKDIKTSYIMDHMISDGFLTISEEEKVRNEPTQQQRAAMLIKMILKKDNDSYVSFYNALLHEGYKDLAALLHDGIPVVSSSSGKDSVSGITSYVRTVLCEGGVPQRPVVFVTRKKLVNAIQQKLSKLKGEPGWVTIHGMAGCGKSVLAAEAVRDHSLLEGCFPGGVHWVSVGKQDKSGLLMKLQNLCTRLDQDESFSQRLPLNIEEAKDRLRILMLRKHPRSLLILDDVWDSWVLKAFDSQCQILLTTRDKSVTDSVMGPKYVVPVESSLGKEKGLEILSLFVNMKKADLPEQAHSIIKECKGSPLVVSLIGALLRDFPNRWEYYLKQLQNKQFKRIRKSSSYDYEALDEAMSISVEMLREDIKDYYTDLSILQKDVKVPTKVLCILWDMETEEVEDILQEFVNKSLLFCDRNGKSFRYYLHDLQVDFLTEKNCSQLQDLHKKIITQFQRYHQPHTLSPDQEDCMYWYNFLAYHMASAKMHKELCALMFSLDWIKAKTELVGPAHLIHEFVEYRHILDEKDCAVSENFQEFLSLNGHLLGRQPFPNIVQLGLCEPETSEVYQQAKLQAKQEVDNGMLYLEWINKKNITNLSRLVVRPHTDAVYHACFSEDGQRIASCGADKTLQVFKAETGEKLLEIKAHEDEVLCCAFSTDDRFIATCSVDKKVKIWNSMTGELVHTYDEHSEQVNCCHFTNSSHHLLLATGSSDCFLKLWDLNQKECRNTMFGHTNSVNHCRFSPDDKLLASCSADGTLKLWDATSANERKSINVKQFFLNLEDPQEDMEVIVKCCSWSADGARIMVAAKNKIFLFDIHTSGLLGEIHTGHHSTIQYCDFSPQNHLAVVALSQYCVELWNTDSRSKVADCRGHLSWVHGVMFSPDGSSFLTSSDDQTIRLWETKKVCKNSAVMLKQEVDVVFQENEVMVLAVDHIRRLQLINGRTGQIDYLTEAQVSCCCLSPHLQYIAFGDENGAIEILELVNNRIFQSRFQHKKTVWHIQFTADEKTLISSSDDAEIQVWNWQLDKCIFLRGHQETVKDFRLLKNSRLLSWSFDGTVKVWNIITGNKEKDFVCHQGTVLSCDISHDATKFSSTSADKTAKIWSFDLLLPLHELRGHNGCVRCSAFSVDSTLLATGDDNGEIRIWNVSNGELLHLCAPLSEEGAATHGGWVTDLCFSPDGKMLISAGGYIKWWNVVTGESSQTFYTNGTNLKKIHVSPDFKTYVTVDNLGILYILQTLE

SMILES	inhibition
C#CCOCCOCCOCCNc1nc(N2CCN(C(=O)[C@H](CCCN=C(N)N)n3cc(C(N)[C@@H](C)CC)nn3)CC2)nc(N2CCN(C(=O)[C@H](CO)n3cc([C@@H](N)C(C)C)nn3)CC2)n1 (some centres undefined)	1.97% (inactive)
O=C(NCc1ccccc1Cl)C1CCN(c2ncnc3c2nc2n3CCCCC2)CC1	-6.54% (inactive)
COC(=O)c1ccc(S(=O)(=O)N2CCC(c3nc4ccccc4o3)CC2)cc1	-25.7% (inactive)
CCC(CO)Oc1cc(NC(=O)c2cccc(F)c2)c2ncn(C(C)C)c2c1 (centres undefined)	17.6% (inactive)
O=C(Nc1cc(S(=O)(=O)N2CCOCC2)ccc1N1CCOCC1)c1c(F)cccc1Cl	-5.54% (inactive)
Cc1[nH]n(-c2ccccc2)c(=O)c1/C=N/NC(=O)c1ccoc1C	61.5% (active)
CCN(CC(=O)NCc1cccs1)C(=O)c1ccc(OC)c(S(=O)(=O)N2CCOCC2)c1	5.14% (inactive)
Cc1ccc(S(=O)(=O)C(C#N)c2nc3ccccc3nc2N2CCCC2)cc1C (centres undefined)	60% (active)
C=CCC[C@H](Cc1ccc(F)cc1)C(=O)OC[C@@H](Cc1c[nH]c2ccccc12)NC(=O)[C@H](CC=C)CC(=O)N[C@H](CO)Cc1ccccc1	1.18% (inactive)
C(=N/Nc1cc(N2CCOCC2)nc(N2CCOCC2)n1)/c1ccccc1	76.5% (active)
CC(Oc1ccc(Cl)cc1)c1ccnn1S(C)(=O)=O (centres undefined)	0.147% (inactive)
CN(Cc1ccccc1)C(=O)c1ccc(NC2=NC3CS(=O)(=O)CC3S2)cc1 (centres undefined)	-0.97% (inactive)
O=C1CSc2ccc(C(=O)NCc3ccccn3)cc2N1	-4.15% (inactive)
COc1cccc(S(=O)(=O)NCc2ccc(C(=O)NCc3ccccn3)cc2)c1	4.94% (inactive)
O=c1cc(CN2CCN(S(=O)(=O)/C=C/c3ccccc3)CC2)c2ccc(O)cc2o1	21.6% (inactive)
Cn1c(SCC(=O)C(C)(C)C)nnc1-c1ccccn1	-10.6% (inactive)
COCCc1nn2c(=O)cc(COC(=O)c3cc(OC)c(OC)c(OC)c3)nc2s1	-4.08% (inactive)
CC(=O)c1ccc(S(=O)(=O)Nc2ccc(C(=O)NCC(c3ccccc3)N(C)C)cc2)cc1 (centres undefined)	-18.1% (inactive)
COc1ccc(/C=C2/C(=O)OCc3cc(OC)c(OC)cc32)c(OC)c1	6.28% (inactive)
Cc1ccc(NC(=O)c2oc3ccccc3c2C)c([N+](=O)[O-])c1	4.97% (inactive)
CC1CCc2[nH]c3ccc(C(=O)N(C)CC(=O)Nc4cccc(F)c4)cc3c2C1 (centres undefined)	20.4% (inactive)
C[C@@H](CN1CCC[C@H]1CN1C(N)=NC[C@@H]1Cc1ccccc1)N1C[C@@H](Cc2ccccc2)N(CCCC2CCCC2)C1=N	70.9% (active)
C/C(=N\NC(=O)c1cc(-c2ccc(O)cc2)nc2ccccc12)c1cccnc1	7.65% (inactive)
COc1ccc(OCCNC(=O)c2cc(C3CC3)nc3c2cnn3C(C)C)cc1	15% (inactive)
